Data on 18 compounds can be found in ChEMBL document CHEMBL4346662, “Synthesis of novel 7-azaindole derivatives containing pyridin-3-ylmethyl dithiocarbamate moiety as potent PKM2 activators and PKM2 nucleus translocation inhibitors” (Eur J Med Chem, 2019).

Molecules are shown by their SMILES. Activity calls are given as the source filed them. The calls are words filed in the database; no cut-off is given here.

One test has as its system HCT-116. Description: Antiproliferative activity against human HCT116 cells assessed as reduction in cell growth incubated for 72 hrs by CellTiter-Glo assay. Type of test: functional, cell-based. The settings on record: HCT-116, 72 h. In short, it runs like this: (§1)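 Cells (H1299 in RPMI 1640; HCT116 and A375 in DMEM; 10% FBS, 37 °C, 5% CO2) plated at 2000 per well, left 24 h, then exposed to ten concentrations or DMSO for 72 h. CellTiter-Glo added, 30 min at room temperature in dark, luminescence read. IC50 fitted from triplicate experiments.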

Test [1] concerns the target T1, Pyruvate kinase PKM (Homo sapiens, UniProt P14618). Description: Activation of human recombinant His-tagged PKM2 expressed in Escherichia coli assessed as maximal activity using PEP as substrate measured at 30 sec between 3 and 6 mins in presence of […] by fluorescent pyruvate kinase-lactate dehydrogenase coupled assay relative to control. In short, it runs like this: (§2)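 Pyruvate kinase activity read by fluorescent pyruvate kinase–lactate dehydrogenase coupled assay; AC50 and maximal activation are means of at least two determinations.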
Target sequence in this assay (P14618 2-531 limits assumed): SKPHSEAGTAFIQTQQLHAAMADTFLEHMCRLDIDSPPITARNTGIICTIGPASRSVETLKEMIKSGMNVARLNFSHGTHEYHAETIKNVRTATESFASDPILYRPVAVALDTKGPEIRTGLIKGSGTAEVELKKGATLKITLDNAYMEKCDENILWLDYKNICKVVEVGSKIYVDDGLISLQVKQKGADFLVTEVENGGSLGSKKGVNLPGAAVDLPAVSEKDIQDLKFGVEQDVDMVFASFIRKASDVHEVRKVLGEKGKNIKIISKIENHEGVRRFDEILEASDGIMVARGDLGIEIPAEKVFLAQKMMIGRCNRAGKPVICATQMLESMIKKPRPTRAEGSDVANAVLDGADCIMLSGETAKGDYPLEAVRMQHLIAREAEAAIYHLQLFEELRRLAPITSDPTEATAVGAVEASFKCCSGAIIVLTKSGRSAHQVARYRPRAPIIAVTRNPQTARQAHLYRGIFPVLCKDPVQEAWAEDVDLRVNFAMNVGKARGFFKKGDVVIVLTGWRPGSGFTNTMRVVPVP

Another test has as its system NCI-H1299. Briefly: Antiproliferative activity against human H1299 cells assessed as reduction in cell growth incubated for 72 hrs by CellTiter-Glo assay. Type of test: functional, cell-based. Particulars: NCI-H1299, 72 h. Summed up:
as §1

The next test deals with A-375. Briefly: Antiproliferative activity against human A375 cells assessed as reduction in cell growth incubated for 72 hrs by CellTiter-Glo assay. It is filed as functional, cell-based. The settings on record: A-375, 72 h. Summed up: as §1
Test [2] has as its target T1, Pyruvate kinase PKM. Briefly: Activation of human recombinant His-tagged PKM2 expressed in Escherichia coli using PEP as substrate measured at 30 sec between 3 and 6 mins in presence of […] by fluorescent pyruvate kinase-lactate dehydrogenase coupled assay. In short, it runs like this:
as §2
Target sequence in this assay (P14618 whole entry): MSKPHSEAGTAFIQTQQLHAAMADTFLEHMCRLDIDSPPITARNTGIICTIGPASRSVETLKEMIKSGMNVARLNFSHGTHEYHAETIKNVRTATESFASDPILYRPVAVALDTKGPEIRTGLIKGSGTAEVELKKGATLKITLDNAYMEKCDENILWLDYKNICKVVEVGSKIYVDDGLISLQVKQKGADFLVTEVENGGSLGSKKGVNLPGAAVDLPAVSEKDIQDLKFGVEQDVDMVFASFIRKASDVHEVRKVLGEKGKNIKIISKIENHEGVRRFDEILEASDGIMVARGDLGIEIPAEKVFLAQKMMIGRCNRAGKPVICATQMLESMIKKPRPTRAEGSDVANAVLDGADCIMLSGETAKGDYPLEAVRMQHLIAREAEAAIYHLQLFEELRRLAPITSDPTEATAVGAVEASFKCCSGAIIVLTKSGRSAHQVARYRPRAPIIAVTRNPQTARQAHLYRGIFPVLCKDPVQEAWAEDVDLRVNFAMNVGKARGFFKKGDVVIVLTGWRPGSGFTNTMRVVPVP

Regarding `O=C(CCSC(=S)NCc1cccnc1)c1c[nH]c2ncccc12`, the results for the IC50 in the test with HCT-116, in the test with NCI-H1299 and in the test with A-375 were 3090 nM, 3680 nM and 1030 nM, respectively. For the same compound, the %max on Pyruvate kinase PKM [1] was 113%.
Take `O=C(CCSC(=S)NCc1cccnc1)c1cnn2ccccc12`: the %max at Pyruvate kinase PKM [1] came out at 23%. Moreover, the AC50 at Pyruvate kinase PKM [2] (read-out: AC50) was above 20000 nM.
As to `O=C(CCSC(=S)NCc1cccnc1)c1c[nH]c2nc(Cl)ccc12`, the “%max” value at Pyruvate kinase PKM [1] was “inactive”. For the same compound, the AC50 entry at Pyruvate kinase PKM [2] is given as “Not Active”.
Turning to `O=C(CCSC(=S)NCc1cccnc1)c1c[nH]c2nccc(-c3ccccc3)c12`, at Pyruvate kinase PKM [1], the %max was 28%. Further, the AC50 on Pyruvate kinase PKM [2] (read-out: AC50) was found to be 2170 nM.
For the compound `O=C(CCSC(=S)NCc1cccnc1)c1c[nH]c2nccc(Br)c12`, the concentration for half-maximal inhibition (IC50) was 4900 nM with HCT-116, above 10000 nM in the test on NCI-H1299 and 1990 nM in the test with A-375. The %max on Pyruvate kinase PKM [1] was 83%. Moreover, the AC50 at Pyruvate kinase PKM [2] (read-out: AC50) stood at 610 nM.
As for `C#Cc1ccnc2[nH]cc(C(=O)CCSC(=S)NCc3cccnc3)c12`, the %max at Pyruvate kinase PKM [1] was 24%. The AC50 on Pyruvate kinase PKM [2] (read-out: AC50) is above 20000 nM.
As for `O=C(CCSC(=S)NCc1cccnc1)c1c(-c2ccccc2)nn2ncccc12`, the figures for the IC50 with HCT-116, with NCI-H1299 and in the test on A-375 were 9080 nM, above 10000 nM and 2770 nM, respectively. For the same compound, on Pyruvate kinase PKM [1], the %max was 148%. In addition, the AC50 on Pyruvate kinase PKM [2] (read-out: AC50) was 450 nM.
On the same counts, the results for `O=C(CCSC(=S)NCc1cccnc1)c1cn(C2CCC2)c2ncccc12` are 3520 nM, 4200 nM, 1340 nM, 93% and 3930 nM.
On to `Cc1ccc2c(C(=O)CCSC(=S)NCc3cccnc3)c[nH]c2n1`, for which the “%max” value at Pyruvate kinase PKM [1] is “inactive”. At Pyruvate kinase PKM [2], the AC50 result was “Not Active”.
As for `Cn1cc(C(=O)CCSC(=S)NCc2cccnc2)c2cccnc21`, the IC50 is 940 nM with HCT-116, 2090 nM with NCI-H1299 and 290 nM in the test with A-375. Moreover, the %max on Pyruvate kinase PKM [1] was determined as 114%. Moreover, the AC50 at Pyruvate kinase PKM [2] (read-out: AC50) was 4350 nM.
Take `O=C(CCSC(=S)NCc1cccnc1)c1c[nH]c2nccc(Cl)c12`: the figures for the IC50 in the test with HCT-116, in the test with NCI-H1299 and in the test with A-375 were 2060 nM, 2500 nM and 410 nM, respectively. Moreover, the %max on Pyruvate kinase PKM [1] is 122%. For the same compound, the AC50 at Pyruvate kinase PKM [2] (read-out: AC50) turned out to be 1140 nM.
Take `O=C(CCSC(=S)NCc1cccnc1)c1cn(-c2ccccc2)c2ncccc12`: the IC50 in the test on HCT-116 was 5360 nM; in the test on NCI-H1299, 10000 nM; in the test with A-375, 3860 nM. The %max at Pyruvate kinase PKM [1] came out at 77%. Besides, the AC50 on Pyruvate kinase PKM [2] (read-out: AC50) was found to be 2500 nM.
The like results for `O=C(CCSC(=S)NCc1cccnc1)c1cn(C2CC2)c2ncccc12` were, in that order, 840 nM, 9510 nM, 210 nM, 42% and 4560 nM.
As for `O=C(CCSC(=S)NCc1cccnc1)c1cn(-c2cccs2)c2ncccc12`, the “%max” value at Pyruvate kinase PKM [1] is “inactive”. Moreover, the AC50 result at Pyruvate kinase PKM [2] is “Not Active”.
Regarding `O=C(CCSC(=S)NCc1cccnc1)c1c[nH]c2ncc(-c3ccc(Cl)cc3)cc12`, on Pyruvate kinase PKM [1], the “%max” value was “inactive”. Moreover, the AC50 at Pyruvate kinase PKM [2] (read-out: AC50) was above 20000 nM.
With `O=C(CCSC(=S)NCc1cccnc1)c1cnn2ncccc12`, the IC50 in the test on HCT-116 came to 1520 nM; in the test with NCI-H1299, 1760 nM; in the test with A-375, 330 nM. On Pyruvate kinase PKM [1], the %max worked out at 44%. For the same compound, the AC50 on Pyruvate kinase PKM [2] (read-out: AC50) was 220 nM.
`O=C(CCSC(=S)NCc1cccnc1)c1c[nH]c2ncc(Cl)cc12`: the results for the IC50 in the test with HCT-116, in the test with NCI-H1299 and with A-375 were 6160 nM, 8870 nM and 3380 nM, respectively. In addition, the %max on Pyruvate kinase PKM [1] was found to be 71%. On Pyruvate kinase PKM [2] (read-out: AC50), the AC50 came out at 180 nM.
`O=C(CCSC(=S)NCc1cccnc1)c1c[nH]c2nccc(C3CC3)c12`: on Pyruvate kinase PKM [1], the “%max” value is “inactive”. In addition, the AC50 result on Pyruvate kinase PKM [2] is on record as “Not Active”.
